pIC50: −log10 of the molar value.
How the values were obtained:
[1] = test system: MDA-MB-231-GFP human breast cancer cells; assay: Annexin V-PE apoptosis assay; type: cell-based; conditions: MDA-MB-231-GFP cells; for Induction of apoptosis (annexin V-PE positive cells): 5 day treatments
[2] = test system: MDA-MB-231-GFP human breast cancer cells; assay: Visible lung metastases counted at sacrifice; type: in vivo, Nu/Nu female BALB/c mice; conditions: 500 mg/kg diet each, control 70%
[3] = test system: MDA-MB-231-GFP tumor tissue; assay: Tumor immunohistochemistry: Ki-67 proliferation; type: in vivo, Nu/Nu female BALB/c mice; conditions: tumor tissue from 5 mice/group, 500 mg/kg diet
Method in brief: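 Female Nu/Nu BALB/c mice (6 weeks) received 2 × 10^6 MDA-MB-231-GFP cells s.c. (inguinal) in 50% matrigel. At ~25 mm3 they were randomised (10/group) to tocopherol-stripped AIN-76A diet with 33 IU all-rac-α-tocopherol acetate/kg, ± test form at 500 mg/kg, for 24 days. Formalin-fixed tumours were cut into 5 μm sections and stained for Ki-67. Positive cells were counted in 5 fields (400×) per tumour, 5 mice/group; Mann-Whitney test.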

[4] = test system: MDA-MB-231-GFP human breast cancer cells; assay: Colony formation assay; type: cell-based; conditions: for pIC50: Homo sapiens, 240 h, read-out: IC50 for inhibition of colony formation; for Effect on colony formation: MDA-MB-231-GFP cells, 10 days, 10–40 μM range tested
Method in brief: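 MDA-MB-231-GFP cells were seeded at 1000 per 100 mm plate in 2% FBS medium and grown 3 days to form small colonies. They were then treated 10 days with test compound at 10–40 μM (positive control 5–15 μM) or DMSO/ethanol (1:4) vehicle. Colonies were methanol-fixed, stained with 0.1% methylene blue and counted by image analysis. Survival (%) = colonies treated/control × 100. IC50 came from survival curves; mean ± SD, ≥2 experiments.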

Survivin = assay: Western blot of Survivin protein expression; type: cell-based, human; conditions: MDA-MB-231-GFP cells; for Survivin protein expression: 5 days
Method in brief: (§1)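 Whole-cell extracts came from the same 5-day-treated MDA-MB-231-GFP samples (2% FBS) used for annexin V analysis. Blots were incubated overnight at 4°C with primary antibody in 0.1% BSA/TBST against PARP (cleavage), Survivin, DR5 or GAPDH. After TBST washes they were probed with HRP-conjugated secondary antibody.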

PARP = assay: Western blot of PARP cleavage; type: cell-based, human; conditions: MDA-MB-231-GFP cells; for PARP cleavage: 5 days
Method in brief: as §1

DR5 = assay: Western blot of DR5 protein expression; type: cell-based, human; conditions: MDA-MB-231-GFP cells; for DR5 protein expression: 5 days
[5] = test system: BALB/c 66cl-4-GFP mouse mammary cancer cells; conditions: formulated in liposomes, oral gavage, BALB/c 66cl-4-GFP cells; cited from earlier work
[6] = test system: MDA-MB-231-GFP tumor tissue; assay: Tumor immunohistochemistry: TUNEL apoptosis; type: in vivo, Nu/Nu female BALB/c mice; conditions: tumor tissue from 5 mice/group, 500 mg/kg diet
Method in brief: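 Xenografts came from female Nu/Nu BALB/c mice carrying s.c. MDA-MB-231-GFP tumours in matrigel. From ~25 mm3, mice were fed for 24 days a tocopherol-stripped AIN-76A basal diet (33 IU all-rac-α-tocopherol acetate/kg) with or without 500 mg/kg test vitamin E form. TUNEL (ApopTag) staining was done on deparaffinised 5 μm sections of formalin-fixed tumours. Brown nuclei were scored in 15 fields (400×) per tumour, 5 mice/group; Mann-Whitney test.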

[7] = test system: human MDA-MB-231 breast cancer cells; conditions: supplemented in the diet, MDA-MB-231 cells; cited from earlier work

| SMILES | Induction of apoptosis (annexin V-PE positive cells) [1] | Incidence of visible lung metastases [2] [%] | Decrease of Ki-67 positive cells in tumor in comparison to control group [3] | pIC50 [4] | Survivin protein expression (Survivin) | PARP cleavage (PARP) | DR5 protein expression (DR5) | Tumor growth in syngeneic mouse model [5] | Increase of TUNEL positive cells in tumor in comparison to control group [6] | Block of α-TEA-induced apoptosis by αT ([1]; 10 μM αT plus 10 μM α-TEA, 5 days) [%] | Block of γT-induced apoptosis by αT ([1]; 10 μM αT plus 40 μM γT, 5 days) [%] | Effect on colony formation [4] | Effect of αT co-treatment on γT- and α-TEA-induced downregulation of Survivin (Survivin) | Effect of αT co-treatment on γT- and α-TEA-induced cleavage of PARP (PARP) | Effect of αT co-treatment on γT- and α-TEA-induced upregulation of DR5 (DR5) | Tumor burden in xenograft model [7] |
| --- | --- | --- | --- | --- | --- | --- | --- | --- | --- | --- | --- | --- | --- | --- | --- | --- |
| Cc1c(C)c2c(c(C)c1OCC(=O)O)CC[C@@](C)(CCC[C@H](C)CCC[C@H](C)CCCC(C)C)O2 [α-TEA, RRR-α-tocopherol ether-linked acetic acid analog] | induced dose-dependent apoptosis | 30 | 39% | 5.32 | downregulation of anti-apoptotic Survivin | PARP cleavage | upregulation of pro-apoptotic death receptor DR5 | suppressed tumor growth | 2.1 fold |  |  |  |  |  |  |  |
| Cc1c(O)cc2c(c1C)O[C@](C)(CCC[C@H](C)CCC[C@H](C)CCCC(C)C)CC2 [γT, RRR-γ-tocopherol] | induced dose-dependent apoptosis | 30 | no significant difference | 4.93 | downregulation of anti-apoptotic Survivin | PARP cleavage | upregulation of pro-apoptotic death receptor DR5 | suppressed tumor growth | 1.9 fold |  |  |  |  |  |  |  |
| Cc1c(C)c2c(c(C)c1O)CC[C@@](C)(CCC[C@H](C)CCC[C@H](C)CCCC(C)C)O2 [αT, RRR-α-tocopherol] |  | 60 | but not αT or αT + γT groups |  | did not downregulate Survivin | did not cause cleavage of PARP | induced an increase in DR5 protein expression |  | but not in the αT or αT + γT groups | 70 | 60 | no inhibitory effect | blocked | blocked | blocked |  |
| Cc1c(C)c2c(c(C)c1O)CCC(C)(CCCC(C)CCCC(C)CCCC(C)C)O2 (racemic) [all-rac-αT, all-racemic-α-tocopherol] |  | 30 | 23% |  | did not downregulate Survivin | did not cause cleavage of PARP | induced an increase in DR5 protein expression | suppressed tumor growth | 2.1 fold |  |  | no inhibitory effect |  |  |  | reduced tumor burden |

From publication PMC3008344 (Molecular nutrition & food research, 2009)
